Source: PubChem (several laboratories)
Only some compounds are listed: those with a hit (about 1.6% of all), similar ones and a draw of the others.
NR2E3 ag-1: NR2E3 (human) agonism | inhibition of corepressor binding, % at 4.78 µM | Q9Y5X4 | GST-NR2E3/biotin-RetCOR TR-FRET, 1536-well | AID 2300 | 320,000 tested, 0.12% active;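 active = percent inhibition above the cutoff of mean plus 3 SD of all tested compounds, set per screening campaign, cut at about 20% in these data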;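 also: 0% = DMSO wells and 100% = biotin wells as full block of FRET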
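System: GST-tagged NR2E3 plus biotinylated RetCOR corepressor; Buffer or medium: pH 7.5 Tris-based buffer; Probe or stimulus: RetCOR corepressor, biotinylated, 7 nM; Doses: compound at 4.8 µM, single dose; Schedule: 5 h incubation at 4 °C; Technique: time-resolved FRET; Evaluation: percent inhibition of TR-FRET ratio; Replication: one well per compound, singlicate testing.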
NR2E3 ag-2: human photoreceptor-specific nuclear receptor agonism | CHO-S Gal4-NCOR/VP16-NR2E3 two-hybrid, luciferase | Q9Y5X4 | 360,000 tested, 0.35% active | inhibition of corepressor binding, % at 3.98 µM;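 active = inhibition above the mean of all tested compounds plus 3 SD, cut at about 70% in these data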;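 also: 0% = DMSO with NR2E3 transfected cells and 100% = cells lacking NR2E3 construct; higher means lower luciferase signal from less NR2E3 corepressor binding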
Rev-erbA mod: modulators of human Rev-erb alpha DNA binding; Rev-erbα–FITC-DNA binding, fluorescence polarization, 90 min; AID 1259318; 370,000 tested, 0.79% active; activity, % at 10 µM;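 active = activity above about 14%, limit read from the data; passing the limit was not always enough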;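 also: 0% = DMSO wells with 35 nM protein and 100% = DMSO wells with 750 nM protein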
PG9 Ab binder: binds the HIV-1 gp120 antibody PG9 | TR-FRET gp120-PG9 antibody binding | inhibition, % at 6.7 µM | 360,000 tested, 0.43% active; in the data active = inhibition above about 8.5%
PKA-R2B activ: activators of human PKA-R2B complex; P22694+P31323; PKA-R2B holoenzyme dissociation, Cy5-IP20 fluorescence polarization; R2B truncated from residue 108, S112A mutant; 0% DMSO only, 100% 113 µM cGMP; activation, % at 11.4 µM; 340,000 tested, 0.079% active;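 active = activation above a cutoff set at the mean over all compounds plus 3 SD, cut at about 18% in these data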;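 also: higher means more holoenzyme dissociation and a rise in polarization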
Target sequence (P31323 whole entry, looked up, other chains not shown, the tested form may be a part): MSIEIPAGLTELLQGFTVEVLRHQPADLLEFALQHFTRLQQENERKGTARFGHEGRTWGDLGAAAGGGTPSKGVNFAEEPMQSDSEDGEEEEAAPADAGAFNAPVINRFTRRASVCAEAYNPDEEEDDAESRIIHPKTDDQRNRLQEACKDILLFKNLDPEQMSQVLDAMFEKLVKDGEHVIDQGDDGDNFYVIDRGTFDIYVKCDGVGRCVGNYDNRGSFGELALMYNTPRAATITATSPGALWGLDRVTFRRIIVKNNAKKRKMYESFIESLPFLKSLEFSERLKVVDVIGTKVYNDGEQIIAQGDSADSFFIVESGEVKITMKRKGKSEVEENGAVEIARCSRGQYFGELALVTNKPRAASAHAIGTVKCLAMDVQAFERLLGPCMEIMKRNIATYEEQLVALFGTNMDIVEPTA
PKA-R1A activ: activators of PKA-R1A complex; PKA-R1A dissociation, Cy5-IP20 fluorescence polarization; scaled: DMSO 0%, 113 µM cGMP 100%; 340,000 tested, 0.083% active; activation, % at 11.4 µM;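 active = percent activation above the mean of all tested compounds plus 3 SD, cut at about 19% in these data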;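 also: higher means more PKAc released from R1A so a rise in polarization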
PG9 binder conf: confirmation of small molecules binding HIV-1 gp120 antibody PG9 | 1,500 tested, 90% active | shares compounds with PG9 Ab binder | inhibition, % at 6.7 µM | TR-FRET PG9 antibody binding, biochemical; in the data active = inhibition above about 9%
PGV04 counter: binds control antibody PGV04 in PG9 binder counter-screen; AID 651604; inhibition, % at 6.7 µM; 1,500 tested, 95% active; shares compounds with PG9 Ab binder; TR-FRET PGV04 antibody-gp120 binding, biochemical; in the data active = inhibition above about 9.5%
PG9 binder DR: small molecules binding HIV-1 gp120 antibody PG9; shares compounds with PG9 Ab binder; TR-FRET PG9 antibody-gp120 binding inhibition; IC50, µM; 95 tested, under 10 active; AID 651848; in the data active = IC50 below about 10 µM
PGV04 DR counter: counter-screen for PG9 binders: binding to control antibody PGV04. shares compounds with PG9 Ab binder. TR-FRET binding to control antibody PGV04. IC50, µM. 95 tested, 20% active. AID 651937
PG126 DR counter: counter-screen for PG9 binders: binding to control antibody PG126; shares compounds with PG9 Ab binder; TR-FRET binding to antibody PG126, counterscreen; IC50, µM; 95 tested, 20% active
The depositor's hits bear a star; i = inactive; / = no result given. Rule as the data show it, unless noted: active = IC50 below about 9 µM; inactive = the rest.

SMILES | NR2E3 ag-1 | NR2E3 ag-2 | Rev-erbA mod | PG9 Ab binder | PKA-R2B activ | PKA-R1A activ | PG9 binder conf | PGV04 counter | others
COc1ccc(C(C(=O)NC2CCCC2)N2CCc3ccccc32)cc1 (configuration not stated) | 5.9 | -20.7 | 3.1 | 11.7* | 1.5 | -4.6 | 24.6* | 33.8*
CCN(CC)C(=O)CC[C@H]1CC[C@]2(CCCN(CC3CC3)C2)O1 | / | / | 1.9 | / | / | / | / | /
COc1cccc(N2CC(=O)Nc3c(oc4nc(-c5ccccc5)cc(C)c34)C2=O)c1 | 3.2 | 0.8 | 17.8 | 0.2 | -1.2 | -9.4 | / | /
Cc1cc(-c2n[nH]c(=S)n2-c2ccccc2)nn1C | 2.8 | -8.9 | -3.5 | -0.6 | 2.6 | -8.8 | / | /
Cc1ccc(-c2cc(-c3ccccc3Cl)c(C#N)c(N)n2)o1 | 0.8 | -39.1 | -0.5 | -0.7 | -4.7 | -9.6 | / | /
COc1ccc2c(-c3ccccc3)cc(SCC(=O)NC3CCS(=O)(=O)C3)nc2c1 (configuration not stated) | 5.9 | -0.7 | 7.7 | 22.2* | -4.5 | 3.5 | 16.0* | 19.3*
Cc1ccc(CN2CCSc3ccc(C(=O)NCCCN4CCN(C)CC4)cc32)cc1 | 5.8 | -0.5 | -6.7 | 25.1* | -5.6 | -4.8 | 28.8* | 34.4*
CN(C)c1ccc(C(=O)Nc2ccc(S(=O)(=O)Nc3nccs3)cc2)cc1 | 15.1 | -8.4 | 4.7 | 25.8* | -2.0 | -4.8 | 37.9* | 47.4*
Nc1ccc(-c2nc3ccc(-c4nc5ccccc5o4)cc3[nH]2)cc1 | 3.2 | -61.8 | -8.9 | 10.3* | -10.8 | -14.2 | 10.3* | 20.5*
CCOC(=O)[C@]12CCCC3=C1N(CCC3)C(=O)[C@@H](CC(=O)NCCC(C)C)C2 | / | / | -4.4 | / | / | / | / | /
CCOC(=O)c1ccc(CNC(=O)CSc2nnc(-c3ccncc3)o2)cc1 | 1.7 | 13.8 | -3.7 | -0.3 | -6.7 | 5.6 | / | /
O=C(CSc1nnnn1-c1ccccc1)Nc1ncc(Cc2ccccc2Cl)s1 | 3.6 | -19.8 | -4.0 | -3.0 | 0.3 | -1.8 | / | /
CCCCC1=CC2=C(c3ccco3)C(=O)C(C)(OC(=O)c3ccc(OC)cc3)C(=O)C2=CN1CCCCO (configuration not stated) | 8.8 | -14.1 | 2.3 | 13.0* | -6.9 | -5.4 | 19.1* | 24.1*
COCCNC(=O)CSc1cc(-c2ccccc2)c2ccc(OC)cc2n1 | -1.1 | 8.1 | 2.5 | 15.8* | 3.3 | 7.4 | 21.4* | 25.5*
O=C(Nc1nnc(SCc2ccc(F)cc2)s1)c1ccc2ncsc2c1 | / | -137.9 | 12.4 | 9.7* | 10.8 | 4.5 | 19.4* | 25.4*
Cc1sc2nc(SCC(=O)NCc3ccco3)[nH]c(=O)c2c1C | 4.5 | -39.5 | -3.7 | 28.4* | 3.5 | 0.7 | 28.9* | 42.2*
CSc1ccc(C#N)cc1NC(=O)c1ccc(Cl)cc1Cl | 2.4 | -4.7 | 9.8 | 10.7* | 16.3 | 8.5 | 19.4* | 23.8*
O=C(COC(=O)Cc1ccc(Cl)cc1)NCc1ccc2c(c1)OCO2 | / | -11.7 | 5.7 | 0.0 | -0.4 | -0.8 | / | /
C=CCn1c(=S)[nH]c2scc(-c3cccs3)c2c1=O | / | -35.4 | 4.9 | 9.3* | 1.6 | -6.1 | 9.8* | 10.3*
CCOC(=O)CSc1nc(N)c(C#N)cc1C#N | 4.4 | -32.4 | -2.2 | -0.8 | 0.6 | 2.2 | / | /
CC(=O)Nc1ccc(NC(=O)COc2ccc(-c3ccc(C#N)cc3)cc2)cc1 | -5.0 | 6.5 | -1.1 | 9.0* | 7.6 | 5.7 | 11.8* | 17.6*
O=C(Cn1cccc1C(=O)c1ccccc1)NCCc1ccc(Cl)cc1 | -1.2 | -45.4 | 9.8 | 9.4* | 4.7 | 2.7 | 7.1 | 10.4*
Cc1cc(NC(=O)CSc2nc(C3CC3)nc3sc(C)c(C)c23)no1 | 4.9 | -0.9 | 6.5 | 8.9* | -9.2 | -4.3 | 13.1* | 12.0* | PG9 binder DR=>67;PGV04 DR counter=i;PG126 DR counter=i
CCOc1ccc(N(CC(=O)Nc2c(C)n(C)n(-c3ccccc3)c2=O)S(=O)(=O)c2ccc3c(c2)N(C(=O)C2CCC2)CC3)cc1 | / | / | 2.2 | / | / | / | / | /
O=C(c1ccc(F)cc1F)N(Cc1ccccn1)CC1CCCO1 (configuration not stated) | / | / | -2.5 | / | / | / | / | /
SMILES | NR2E3 ag-1 | NR2E3 ag-2 | Rev-erbA mod | PG9 Ab binder | PKA-R2B activ | PKA-R1A activ | PG9 binder conf | PGV04 counter | others
O=C(Nc1ccc(SC(F)F)cc1)c1ccc2c(=O)n3c(nc2c1)CCC3 | -1.1 | -47.4 | -4.0 | -0.8 | -8.5 | -9.5 | / | /
CC(=O)Nc1sc(C)c(C)c1C(=O)OCC(=O)Nc1ccc(S(N)(=O)=O)cc1 | / | -20.2 | 16.0 | 9.6* | -4.4 | -1.6 | 12.6* | 23.3*
COc1cccc(-c2ccc(C#N)c(SCC(=O)NCc3ccco3)n2)c1 | -4.0 | -40.5 | 2.0 | 11.4* | 6.3 | -5.8 | 19.8* | 36.0*
CCOC(=O)C1CCN(C(C(=O)NC2CCCCC2)c2ccc(OC)cc2)CC1 (configuration not stated) | 1.1 | -16.8 | 0.8 | 0.4 | -7.3 | -0.1 | / | /
CCN(CC)CCN1C(=O)C(O)=C(C(=O)c2cc3cccc(OC)c3o2)C1c1ccc(F)cc1 (configuration not stated) | -0.7 | -22.9 | -0.2 | 14.2* | -1.0 | 7.0 | 30.2* | 36.8*
COc1ccc(C(=O)Nc2nnc(Cc3ccc(OC)c(OC)c3)s2)cc1 | 0.4 | -6.9 | 3.3 | 9.5* | 2.3 | 6.0 | 10.9* | 19.6*
CC(C)CN1C(=O)C[C@]2(C(=O)N(C)c3ccc(NS(=O)(=O)C4CC4)cc32)C1c1ccccc1 (some centres not stated) | / | / | 6.9 | / | / | / | / | /
Cc1ccc(-n2c(Cc3cccs3)nnc2SCc2ccc(C#N)cc2)cc1 | / | / | -7.9 | / | / | / | / | /
O=C(CNS(=O)(=O)c1ccc(Br)s1)N1CCN(c2ccccn2)CC1 | / | / | -3.3 | / | / | / | / | /
CCCCNC(=O)CCCn1c(=S)[nH]c2cc3c(cc2c1=O)OCO3 | -2.7 | -19.4 | -4.5 | -0.3 | 7.5 | 2.8 | / | /
O=C(CSc1nnc(-c2cccnc2)n1Cc1ccco1)Nc1ccc(F)cc1Cl | / | / | -7.2 | / | / | / | / | /
Cn1c(C(=O)NC2CCCCC2)cc2c(=O)n(C)c3ccccc3c21 | -16.1 | 12.0 | 4.6 | 12.5* | -9.9 | -10.1 | 15.2* | 26.5*
O=C(Nc1ccc2c(c1)C(=O)NC2=O)c1cccc(Cl)c1 | -10.9 | -3.2 | 16.5 | 17.2* | 6.9 | -5.2 | 28.1* | 46.9*
Cc1ccc(-c2cc(C(=O)N(C)Cc3cnn(C)c3C)c3cc(Br)ccc3n2)cc1 | 13.2 | 10.6 | 11.1 | 21.0* | -6.7 | -11.7 | 24.6* | 30.2*
Cn1sc(NC(=O)c2ccc(Cl)cc2)nc1=O | -0.6 | -42.4 | 0.8 | -0.8 | 3.5 | -2.5 | / | /
CCc1nnc(NC(=O)c2ccc(Cl)c(S(=O)(=O)N3CCc4ccccc4C3)c2)s1 | 0.6 | -7.4 | 20.8 | 20.3* | 2.4 | -9.7 | 24.1* | 34.3*
